Active and inactive are the calls of the source.
Columns and labels:
[1] = molecular target: Sodium-dependent noradrenaline transporter (Homo sapiens) (UniProt P23975); experiment: Displacement of [125I]-RTI-55 from human recombinant NET expressed in MDCK cells at 10 uM relative to control; format: cell-based
Summary of the method: (§1)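 Tested once at 10 μM in a commercial radioligand binding panel of 68 GPCRs, ion channels, kinases and transporters. Activity is given as displacement of each radioligand relative to control.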

Rattus norvegicus [2] = species: Rattus norvegicus; experiment: Displacement of [3H]-GABA from GABA transporter in rat cerebral cortex at 10 uM relative to control; format: tissue-based; summary of the method: as §1
[3] = molecular target: Substance-P receptor (Homo sapiens) (UniProt P25103); experiment: Displacement of [3H]-Substance P from human recombinant tachykinin NK1 receptor expressed in CHO cells at 10 uM relative to control; format: cell-based
[4] = molecular target: 5-hydroxytryptamine receptor 1A (Homo sapiens) (UniProt P08908); experiment: Displacement of [3H]-8-OH-DPAT from human recombinant 5-HT1A receptor expressed in CHO-K1 cells at 10 uM relative to control; format: cell-based; summary of the method: as §1
Rattus norvegicus [5] = species: Rattus norvegicus; experiment: Displacement of [3H]-Rolipram from rolipram binding site in rat brain at 10 uM relative to control; format: tissue-based
Rattus norvegicus [6] = species: Rattus norvegicus; experiment: Displacement of [35S]-ATP-alpha-S from purinergic P2Y receptor in rat brain at 10 uM relative to control; format: tissue-based; summary of the method: as §1
[7] = molecular target: Platelet-activating factor receptor (Homo sapiens) (UniProt P25105); experiment: Displacement of [3H]-PAF from platelet activating factor receptor in human platelets at 10 uM relative to control; summary of the method: as §1
[8] = molecular target: Delta-type opioid receptor (Homo sapiens) (UniProt P41143); experiment: Displacement of [3H]-Naltrindole from human recombinant delta opioid receptor expressed in HEK293 cells at 10 uM relative to control; format: cell-based; summary of the method: as §1
IMR-32 = experiment: Displacement of [125I] Epibatidine from nicotinic acetylcholine receptor in human IMR32 cells at 10 uM relative to control; format: cell-based; summary of the method: as §1
[9] = molecular target: Neuropeptide Y receptor type 1 (Homo sapiens) (UniProt P25929); experiment: Displacement of [125I]-Peptide YY from neuropeptide Y Y1 receptor in human SK-N-MC cells at 10 uM relative to control; format: cell-based; summary of the method: as §1
[10] = molecular target: Neuropeptide Y receptor type 2 (Homo sapiens) (UniProt P49146); experiment: Displacement of [125I]-Peptide YY from neuropeptide Y Y2 receptor in human KAN-TS cells at 10 uM relative to control; format: cell-based; summary of the method: as §1
Mus musculus = species: Mus musculus; experiment: Displacement of [125I]-Interleukin-1beta from IL-1 receptor in mouse 3T3-SWISS cells at 10 uM relative to control; format: cell-based; summary of the method: as §1
[11] = molecular target: Histamine H3 receptor (Homo sapiens) (UniProt Q9Y5N1); experiment: Displacement of [3H]-N(-)-alpha-Methylhistamine from human recombinant histamine H3 receptor expressed in CHO-K1 cells at 10 uM relative to control; format: cell-based; summary of the method: as §1
[12] = molecular target: Histamine H2 receptor (Homo sapiens) (UniProt P25021); experiment: Displacement of [125I]-Aminopotentidine from human recombinant histamine H2 receptor expressed in CHO-K1 cells at 10 uM relative to control; format: cell-based; summary of the method: as §1
[13] = molecular target: T1, Glutamate NMDA receptor (Rattus norvegicus) (UniProt P35439+Q00959+Q00960+Q00961+Q62645+Q8VHN2+Q9R1M7); experiment: Displacement of [3H]-MDL 105,519 from NMDA receptor glycine binding site in rat cerebral cortex at 10 uM relative to control; format: tissue-based; summary of the method: as §1
[14] = molecular target: T1, Glutamate NMDA receptor (Rattus norvegicus); experiment: Displacement of [3H]-TCP from NMDA receptor phencyclidine binding site in rat cerebral cortex at 10 uM relative to control; format: tissue-based
[15] = molecular target: T1, Glutamate NMDA receptor (Rattus norvegicus); experiment: Displacement of [3H]-CGP-39653 from NMDA receptor agonist binding site in rat cerebral cortex at 10 uM relative to control; format: tissue-based; summary of the method: as §1
[16] = molecular target: Glucocorticoid receptor (Homo sapiens) (UniProt P04150); experiment: Displacement of [3H]-Dexamethasone from human recombinant glucocorticoid receptor at 10 uM relative to control; summary of the method: as §1
[17] = molecular target: Estrogen receptor (Homo sapiens) (UniProt P03372); experiment: Displacement of [3H]-Estradiol from human recombinant ERalpha receptor expressed in insect Sf9 cells at 10 uM relative to control; summary of the method: as §1
[18] = molecular target: Epidermal growth factor receptor (Homo sapiens) (UniProt P00533); experiment: Displacement of [125I]-EGF from epidermal growth factor receptor in human A431 cells at 10 uM relative to control; format: cell-based; conditions: A-431; summary of the method: as §1
[19] = molecular target: Endothelin-1 receptor (Homo sapiens) (UniProt P25101); experiment: Displacement of [125I]-Endothelin-1 from human recombinant ETA receptor expressed in CHO-K1 cells at 10 uM relative to control; format: cell-based; summary of the method: as §1
[20] = molecular target: Cannabinoid receptor 1 (Homo sapiens) (UniProt P21554); experiment: Displacement of [3H]-SR141716A from human recombinant CB1 receptor expressed in rat Chem-1 cells at 10 uM relative to control; format: cell-based
[21] = molecular target: B1 bradykinin receptor (Homo sapiens) (UniProt P46663); experiment: Displacement of [3H]-(Des-Arg10)-Kallidin from bradykinin B1 receptor in human IMR90 cells at 10 uM relative to control; format: cell-based; conditions: IMR-90; summary of the method: as §1
[22] = molecular target: Androgen receptor (Homo sapiens) (UniProt P10275); experiment: Displacement of [3H]-Methyltrienolone from androgen receptor in human LNCAP cells at 10 uM relative to control; format: cell-based; summary of the method: as §1
[23] = molecular target: Beta-2 adrenergic receptor (Homo sapiens) (UniProt P07550); experiment: Displacement of [3H]-CGP-12177 from human recombinant adrenergic beta2 receptor expressed in CHO cells at 10 uM relative to control; format: cell-based; summary of the method: as §1
[24] = molecular target: Alpha-1A adrenergic receptor (Rattus norvegicus) (UniProt P43140); experiment: Displacement of [3H]-Prazosin from adrenergic alpha1A receptor in rat submaxillary gland at 10 uM relative to control; format: tissue-based
[25] = molecular target: Adenosine receptor A1 (Homo sapiens) (UniProt P30542); experiment: Displacement of [3H]-DPCPX from human recombinant adenosine A1 receptor expressed in CHO cells at 10 uM relative to control; format: cell-based; summary of the method: as §1
[26] = molecular target: Adenosine receptor A3 (Homo sapiens) (UniProt P0DMS8); experiment: Displacement of [125I]-AB-MECA from human recombinant adenosine A3 receptor expressed in CHO-K1 cells at 10 uM relative to control; format: cell-based; summary of the method: as §1
[27] = molecular target: Metabotropic glutamate receptor 7 (Rattus norvegicus) (UniProt P35400); experiment: Allosteric modulation of rat mGlu7 receptor expressed in HEK293 cells coexpressing G protein-activated inward rectifier potassium channel assessed as effect on L-AP4-induced thallium flux at 10 uM; format: cell-based
[28] = molecular target: Metabotropic glutamate receptor 3 (Rattus norvegicus) (UniProt P31422); experiment: Allosteric modulation of rat mGlu3 receptor expressed in HEK293 cells coexpressing G protein-activated inward rectifier potassium channel assessed as effect on glutamate-induced thallium flux at 10 uM; format: cell-based
[29] = molecular target: Metabotropic glutamate receptor 1 (Rattus norvegicus) (UniProt P23385); experiment: Allosteric modulation of rat mGlu1 receptor expressed in HEK293 cells assessed as effect on glutamate-induced calcium mobilization at 10 uM; format: functional, cell-based
Brain [30] = experiment: AUC in CD-1 mouse brain at 10 mg/kg, ip by LC-MS/MS analysis; format: ADME, organism-based; parameters: dose 10 mg/kg, route intraperitoneal; conditions: in vivo
Brain [31] = experiment: Fraction unbound in mouse brain homogenates by equilibrium dialysis technique; format: ADME, tissue-based; conditions: brain homogenate

Metabotropic glutamate receptor 7 (Rattus norvegicus), sequence (P35400 whole entry): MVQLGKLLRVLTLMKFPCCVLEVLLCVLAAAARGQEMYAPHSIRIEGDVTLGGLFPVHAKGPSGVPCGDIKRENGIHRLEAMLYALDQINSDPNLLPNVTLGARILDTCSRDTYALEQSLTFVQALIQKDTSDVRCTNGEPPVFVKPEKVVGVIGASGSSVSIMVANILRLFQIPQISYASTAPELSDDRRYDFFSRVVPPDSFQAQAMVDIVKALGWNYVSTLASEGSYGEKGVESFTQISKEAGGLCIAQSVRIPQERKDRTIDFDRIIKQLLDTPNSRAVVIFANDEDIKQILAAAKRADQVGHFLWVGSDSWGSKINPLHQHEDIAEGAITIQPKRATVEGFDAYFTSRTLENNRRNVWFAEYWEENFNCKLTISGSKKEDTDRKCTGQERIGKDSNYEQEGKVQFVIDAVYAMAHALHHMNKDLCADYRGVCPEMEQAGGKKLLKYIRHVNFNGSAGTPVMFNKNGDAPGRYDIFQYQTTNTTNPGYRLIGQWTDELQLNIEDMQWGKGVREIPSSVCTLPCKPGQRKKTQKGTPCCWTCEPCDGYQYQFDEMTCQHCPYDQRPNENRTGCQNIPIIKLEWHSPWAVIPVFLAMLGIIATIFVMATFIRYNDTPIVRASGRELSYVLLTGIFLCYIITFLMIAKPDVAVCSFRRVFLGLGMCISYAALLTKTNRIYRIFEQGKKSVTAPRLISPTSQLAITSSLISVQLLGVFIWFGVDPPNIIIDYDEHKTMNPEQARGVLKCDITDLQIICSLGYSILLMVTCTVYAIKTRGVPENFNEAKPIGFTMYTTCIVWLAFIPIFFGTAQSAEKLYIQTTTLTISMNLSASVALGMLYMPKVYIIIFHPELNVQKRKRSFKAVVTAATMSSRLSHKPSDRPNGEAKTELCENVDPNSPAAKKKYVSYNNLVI
Neuropeptide Y receptor type 2 (Homo sapiens), sequence (P49146 whole entry): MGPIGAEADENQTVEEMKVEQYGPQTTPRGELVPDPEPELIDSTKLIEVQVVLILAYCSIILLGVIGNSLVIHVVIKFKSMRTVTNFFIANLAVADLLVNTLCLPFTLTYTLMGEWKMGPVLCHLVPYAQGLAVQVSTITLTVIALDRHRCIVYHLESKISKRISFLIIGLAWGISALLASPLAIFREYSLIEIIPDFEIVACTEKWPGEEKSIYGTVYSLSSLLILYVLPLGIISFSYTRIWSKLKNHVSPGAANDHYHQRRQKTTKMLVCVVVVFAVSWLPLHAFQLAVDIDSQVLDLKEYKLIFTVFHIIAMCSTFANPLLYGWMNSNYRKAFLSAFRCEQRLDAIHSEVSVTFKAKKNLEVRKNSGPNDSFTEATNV
Epidermal growth factor receptor (Homo sapiens), sequence (P00533 whole entry): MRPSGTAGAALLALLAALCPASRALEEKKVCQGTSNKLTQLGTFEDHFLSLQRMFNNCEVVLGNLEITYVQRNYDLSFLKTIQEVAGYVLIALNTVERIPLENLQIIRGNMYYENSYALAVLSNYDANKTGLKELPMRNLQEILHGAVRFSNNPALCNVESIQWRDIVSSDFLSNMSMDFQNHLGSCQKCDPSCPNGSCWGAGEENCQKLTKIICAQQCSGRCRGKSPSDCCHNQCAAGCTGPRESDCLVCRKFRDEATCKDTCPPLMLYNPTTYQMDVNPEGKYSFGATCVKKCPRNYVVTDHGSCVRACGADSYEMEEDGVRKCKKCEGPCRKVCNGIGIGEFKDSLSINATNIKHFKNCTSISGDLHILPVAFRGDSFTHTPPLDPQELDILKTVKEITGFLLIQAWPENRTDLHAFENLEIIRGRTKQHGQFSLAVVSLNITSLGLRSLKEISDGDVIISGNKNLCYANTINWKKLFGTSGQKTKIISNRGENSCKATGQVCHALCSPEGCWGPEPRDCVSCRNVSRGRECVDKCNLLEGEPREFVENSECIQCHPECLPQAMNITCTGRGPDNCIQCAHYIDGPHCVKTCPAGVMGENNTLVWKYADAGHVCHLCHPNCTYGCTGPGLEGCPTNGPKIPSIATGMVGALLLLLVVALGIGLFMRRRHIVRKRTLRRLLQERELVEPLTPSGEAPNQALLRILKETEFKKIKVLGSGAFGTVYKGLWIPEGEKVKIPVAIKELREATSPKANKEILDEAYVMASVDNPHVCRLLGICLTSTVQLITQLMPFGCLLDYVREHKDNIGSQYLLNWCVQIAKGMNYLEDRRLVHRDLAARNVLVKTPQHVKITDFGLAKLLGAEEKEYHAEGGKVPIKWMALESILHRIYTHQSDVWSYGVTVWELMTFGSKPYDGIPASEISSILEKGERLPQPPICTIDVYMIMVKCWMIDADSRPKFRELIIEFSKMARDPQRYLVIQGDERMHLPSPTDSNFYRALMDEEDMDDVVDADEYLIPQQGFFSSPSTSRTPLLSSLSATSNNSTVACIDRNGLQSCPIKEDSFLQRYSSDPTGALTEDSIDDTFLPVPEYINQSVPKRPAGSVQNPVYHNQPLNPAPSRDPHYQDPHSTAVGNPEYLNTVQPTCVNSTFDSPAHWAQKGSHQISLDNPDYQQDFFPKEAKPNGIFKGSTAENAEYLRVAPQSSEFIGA
Substance-P receptor (Homo sapiens), sequence (P25103 whole entry): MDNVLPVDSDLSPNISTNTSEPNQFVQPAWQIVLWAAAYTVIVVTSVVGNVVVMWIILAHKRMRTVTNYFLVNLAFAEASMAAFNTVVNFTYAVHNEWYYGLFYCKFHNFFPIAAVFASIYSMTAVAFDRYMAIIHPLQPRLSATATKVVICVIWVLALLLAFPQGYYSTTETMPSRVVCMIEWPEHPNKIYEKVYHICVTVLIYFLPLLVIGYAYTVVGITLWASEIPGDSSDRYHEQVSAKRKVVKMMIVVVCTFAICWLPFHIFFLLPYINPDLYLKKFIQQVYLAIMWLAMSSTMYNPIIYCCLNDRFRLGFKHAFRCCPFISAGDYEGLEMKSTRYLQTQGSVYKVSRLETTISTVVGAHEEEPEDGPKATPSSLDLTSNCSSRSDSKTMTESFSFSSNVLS
Delta-type opioid receptor (Homo sapiens), sequence (P41143 whole entry): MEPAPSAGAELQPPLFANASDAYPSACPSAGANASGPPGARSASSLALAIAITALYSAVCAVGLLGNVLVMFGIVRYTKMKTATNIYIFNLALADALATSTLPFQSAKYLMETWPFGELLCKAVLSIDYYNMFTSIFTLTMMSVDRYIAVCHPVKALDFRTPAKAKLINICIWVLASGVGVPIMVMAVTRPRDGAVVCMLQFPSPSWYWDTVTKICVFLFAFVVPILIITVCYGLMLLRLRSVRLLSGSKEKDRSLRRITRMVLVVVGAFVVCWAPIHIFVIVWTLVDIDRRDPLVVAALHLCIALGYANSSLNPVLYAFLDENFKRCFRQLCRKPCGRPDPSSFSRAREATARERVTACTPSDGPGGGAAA
Histamine H3 receptor (Homo sapiens), sequence (Q9Y5N1 whole entry): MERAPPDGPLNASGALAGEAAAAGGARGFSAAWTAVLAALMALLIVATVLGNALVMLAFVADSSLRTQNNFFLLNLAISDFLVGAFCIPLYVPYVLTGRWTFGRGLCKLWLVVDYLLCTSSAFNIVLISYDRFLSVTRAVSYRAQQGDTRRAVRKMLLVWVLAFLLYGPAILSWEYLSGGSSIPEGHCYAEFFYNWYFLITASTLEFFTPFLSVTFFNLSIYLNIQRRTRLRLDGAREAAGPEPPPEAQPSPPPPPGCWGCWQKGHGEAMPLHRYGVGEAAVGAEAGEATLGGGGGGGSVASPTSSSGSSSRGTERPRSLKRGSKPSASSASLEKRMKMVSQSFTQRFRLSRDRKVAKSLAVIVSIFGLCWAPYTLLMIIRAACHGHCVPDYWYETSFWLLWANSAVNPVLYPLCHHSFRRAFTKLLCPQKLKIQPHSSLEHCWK
Estrogen receptor (Homo sapiens), sequence (P03372 whole entry): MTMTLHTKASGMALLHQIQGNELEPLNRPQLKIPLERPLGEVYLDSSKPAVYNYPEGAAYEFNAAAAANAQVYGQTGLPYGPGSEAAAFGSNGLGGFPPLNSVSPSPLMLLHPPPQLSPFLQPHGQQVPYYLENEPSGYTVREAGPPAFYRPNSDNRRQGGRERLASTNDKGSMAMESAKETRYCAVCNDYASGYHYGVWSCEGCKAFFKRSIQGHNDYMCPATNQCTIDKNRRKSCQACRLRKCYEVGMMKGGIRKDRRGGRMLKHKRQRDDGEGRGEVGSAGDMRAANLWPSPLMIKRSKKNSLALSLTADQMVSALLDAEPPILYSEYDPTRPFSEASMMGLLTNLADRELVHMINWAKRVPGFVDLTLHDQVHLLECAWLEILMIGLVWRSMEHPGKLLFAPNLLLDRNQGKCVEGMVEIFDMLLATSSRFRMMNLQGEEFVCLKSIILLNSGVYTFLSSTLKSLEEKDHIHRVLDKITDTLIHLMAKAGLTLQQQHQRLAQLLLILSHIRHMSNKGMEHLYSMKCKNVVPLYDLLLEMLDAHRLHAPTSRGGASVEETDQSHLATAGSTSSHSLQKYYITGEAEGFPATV
Cannabinoid receptor 1 (Homo sapiens), sequence (P21554 whole entry): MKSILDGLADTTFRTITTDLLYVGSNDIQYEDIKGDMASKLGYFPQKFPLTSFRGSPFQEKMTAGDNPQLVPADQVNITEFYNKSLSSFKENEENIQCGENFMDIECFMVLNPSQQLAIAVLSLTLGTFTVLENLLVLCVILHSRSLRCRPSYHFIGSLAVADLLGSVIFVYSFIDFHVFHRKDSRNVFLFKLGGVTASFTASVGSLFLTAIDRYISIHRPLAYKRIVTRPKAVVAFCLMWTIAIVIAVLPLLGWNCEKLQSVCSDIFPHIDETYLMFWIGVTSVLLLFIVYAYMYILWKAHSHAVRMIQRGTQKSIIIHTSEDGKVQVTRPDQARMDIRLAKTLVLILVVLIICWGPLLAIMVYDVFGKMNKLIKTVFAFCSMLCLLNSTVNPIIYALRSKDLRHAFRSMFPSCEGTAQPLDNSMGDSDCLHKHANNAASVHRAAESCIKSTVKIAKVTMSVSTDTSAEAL

Cc1csc(NC(=O)c2cc(F)cc(Oc3cncnc3)c2)n1
> 35%: inhibition [1] | inhibition (Rattus norvegicus [2]) | inhibition [3] | inhibition [4] | inhibition (Rattus norvegicus [5]) | inhibition (Rattus norvegicus [6]) | inhibition [7] | inhibition [8] | inhibition (IMR-32) | inhibition [9] | inhibition [10] | inhibition (Mus musculus) | inhibition [11] | inhibition [12] | inhibition [13] | inhibition [14] | inhibition [15] | inhibition [16] | inhibition [17] | inhibition [18] | inhibition [19] | inhibition [20] | inhibition [21] | inhibition [22] | inhibition [23] | inhibition [24] | inhibition [25] | inhibition [26]
0.082: Fu (Brain [31])
inactive: Activity [27] | Activity [28] | Activity [29]
696 ng·h/g: AUC (Brain [30])

From ChEMBL document CHEMBL2439973, “Discovery of VU0409106: A negative allosteric modulator of mGlu5 with activity in a mouse model of anxiety” (Bioorg Med Chem Lett, 2013)
